One block for each compound: values may come before it. Active and inactive are the calls of the source. The calls are words filed in the database; no cut-off is given here.
Experiments:
NCI-H1975 [1] = experiment: Antiproliferative activity against gefitinib-resistant human NCI-H1975 cells after 1 to 3 days by MTS assay; assay type: functional
How it was run: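 H1975 (gefitinib-resistant NSCLC, T790M/L858R EGFR) cells exposed to compound at a range of concentrations; viability read by MTS assay at 1, 2 and 3 days of treatment. Data given as mean ± SD, n = 4.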

[2] = target: Heat shock protein HSP 90-beta (Homo sapiens) (UniProt P08238); experiment: Inhibition of HSP90 in gefitinib-resistant human NCI-H1975 cells assessed as degradation of EGFR at 40 uM after 24 hrs by Western blot method; assay type: cell-based
Sequence of Heat shock protein HSP 90-beta (Homo sapiens) (P08238 whole entry): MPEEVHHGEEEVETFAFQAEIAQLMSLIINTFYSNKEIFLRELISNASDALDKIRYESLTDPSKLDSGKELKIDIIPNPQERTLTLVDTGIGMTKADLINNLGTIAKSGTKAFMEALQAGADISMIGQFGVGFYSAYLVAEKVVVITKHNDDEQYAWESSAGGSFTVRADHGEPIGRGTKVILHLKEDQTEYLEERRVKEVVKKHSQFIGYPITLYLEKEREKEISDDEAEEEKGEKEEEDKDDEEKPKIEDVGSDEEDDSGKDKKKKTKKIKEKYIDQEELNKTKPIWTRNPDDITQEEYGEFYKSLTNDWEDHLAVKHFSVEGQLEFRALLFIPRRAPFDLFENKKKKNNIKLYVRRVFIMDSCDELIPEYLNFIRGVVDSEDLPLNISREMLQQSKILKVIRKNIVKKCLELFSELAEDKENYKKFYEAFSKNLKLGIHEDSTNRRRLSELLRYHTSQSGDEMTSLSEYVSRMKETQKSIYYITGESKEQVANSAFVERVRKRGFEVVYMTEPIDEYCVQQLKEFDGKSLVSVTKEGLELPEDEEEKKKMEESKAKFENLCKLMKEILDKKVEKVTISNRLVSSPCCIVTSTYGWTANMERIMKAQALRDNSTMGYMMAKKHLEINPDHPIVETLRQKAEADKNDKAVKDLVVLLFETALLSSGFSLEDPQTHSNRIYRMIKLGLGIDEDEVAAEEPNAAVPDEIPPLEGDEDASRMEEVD
How it was run: (§1)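 H1975 cells treated 24 h with each compound at 40 μM; Hsp90 client proteins and Hsp70 probed by Western blot. Geldanamycin (1 μM) as positive control, DMSO as negative control.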

[3] = target: Heat shock protein HSP 90-beta (Homo sapiens) (UniProt P08238); experiment: Inhibition of HSP90 in gefitinib-resistant human NCI-H1975 cells assessed as downregulation of Thr202/Tyr204 phosphorylated ERK1/2 level at 1 to 100 uM after 24 hrs by Western blot method; assay type: cell-based
How it was run: (§2)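 Dose-response immunoblotting: H1975 cells incubated 24 h with increasing compound concentrations, then lysates probed by Western blot for Hsp90 clients (EGFR, Her2, Met, Akt), downstream signaling proteins and Hsp70. Geldanamycin (1 μM) positive control; DMSO negative control.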

[4] = target: Heat shock protein HSP 90-beta (Homo sapiens) (UniProt P08238); experiment: Inhibition of HSP90 in gefitinib-resistant human NCI-H1975 cells assessed as downregulation of Ser473 phosphorylated AKT level at 1 to 100 uM after 24 hrs by Western blot method; assay type: cell-based; how it was run: as §2
[5] = target: Heat shock protein HSP 90-beta (Homo sapiens) (UniProt P08238); experiment: Inhibition of HSP90 in gefitinib-resistant human NCI-H1975 cells assessed as downregulation of Tyr1068 phosphorylated EGFR level at 1 to 100 uM after 24 hrs by Western blot method; assay type: cell-based; how it was run: as §2
NCI-H1975 [6] = experiment: Downregulation of ERK1/2 in gefitinib-resistant human NCI-H1975 cells at 1 to 100 uM after 24 hrs by Western blot method; assay type: functional, cell-based; how it was run: as §2
[7] = target: Heat shock protein HSP 90-beta (Homo sapiens) (UniProt P08238); experiment: Inhibition of HSP90 in gefitinib-resistant human NCI-H1975 cells assessed as transcriptional upregulation of Hsp70 after 24 hrs by Western blot method; assay type: cell-based; how it was run: as §2
[8] = target: Heat shock protein HSP 90-beta (Homo sapiens) (UniProt P08238); experiment: Inhibition of HSP90 in gefitinib-resistant human NCI-H1975 cells assessed as degradation of AKT after 24 hrs by Western blot method; assay type: cell-based; how it was run: as §2
[9] = target: Heat shock protein HSP 90-beta (Homo sapiens) (UniProt P08238); experiment: Inhibition of HSP90 in gefitinib-resistant human NCI-H1975 cells assessed as degradation of MET after 24 hrs by Western blot method; assay type: cell-based; how it was run: as §2
[10] = target: Heat shock protein HSP 90-beta (Homo sapiens) (UniProt P08238); experiment: Inhibition of HSP90 in gefitinib-resistant human NCI-H1975 cells assessed as degradation of HER2 after 24 hrs by Western blot method; assay type: cell-based; how it was run: as §2
[11] = target: Heat shock protein HSP 90-beta (Homo sapiens) (UniProt P08238); experiment: Inhibition of HSP90 in gefitinib-resistant human NCI-H1975 cells assessed as degradation of EGFR after 24 hrs by Western blot method; assay type: cell-based; how it was run: as §2
[12] = target: Heat shock protein HSP 90-beta (Homo sapiens) (UniProt P08238); experiment: Inhibition of HSP90 in gefitinib-resistant human NCI-H1975 cells assessed as transcriptional upregulation of Hsp70 at 40 uM after 24 hrs by Western blot method; assay type: cell-based; how it was run: as §1
[13] = target: Heat shock protein HSP 90-beta (Homo sapiens) (UniProt P08238); experiment: Inhibition of HSP90 in gefitinib-resistant human NCI-H1975 cells assessed as degradation of AKT at 40 uM after 24 hrs by Western blot method; assay type: cell-based; how it was run: as §1
[14] = target: Heat shock protein HSP 90-beta (Homo sapiens) (UniProt P08238); experiment: Inhibition of HSP90 in gefitinib-resistant human NCI-H1975 cells assessed as degradation of MET at 40 uM after 24 hrs by Western blot method; assay type: cell-based; how it was run: as §1
[15] = target: Heat shock protein HSP 90-beta (Homo sapiens) (UniProt P08238); experiment: Inhibition of HSP90 in gefitinib-resistant human NCI-H1975 cells assessed as degradation of HER2 at 40 uM after 24 hrs by Western blot method; assay type: cell-based; how it was run: as §1

Structure (SMILES): O=C(/C=C/c1ccc(O)cc1O)c1cc(Cl)c(O)cc1O
inhibition (NCI-H1975 [1]): Dose-dependent effect

Structure (SMILES): COc1ccc(/C=C/C(=O)c2cc(Cl)c(O)cc2O)c(OC)c1
inhibition (NCI-H1975 [1]): Dose-dependent effect

GI50 (NCI-H1975 [1]): 1 µM
Structure (SMILES): CCNC(=O)c1n[nH]c(-c2cc(Cl)c(O)cc2O)c1-c1ccc(OC)cc1

inhibition [2]: Active | GI50 (NCI-H1975 [1]): 48 µM | inhibition [3]: Active | inhibition [4]: Active | inhibition [5]: Active | inhibition [7]: Dose-dependent effect | inhibition [8]: Dose-dependent effect | inhibition [9]: Dose-dependent effect | inhibition [10]: Dose-dependent effect | inhibition [11]: Dose-dependent effect | inhibition [12]: Active | inhibition [13]: Active | inhibition [14]: Active | inhibition [15]: Active
Structure (SMILES): COc1cc(/C=C/C(=O)c2cc(Cl)c(O)cc2O)cc(OC)c1OC
inhibition (NCI-H1975 [1]): Dose-dependent effect | Activity (NCI-H1975 [6]): inactive

GI50 (NCI-H1975 [1]): 50 µM
Structure (SMILES): CCCCn1c(Cc2cc(OC)c(OC)c(OC)c2)nc2c(N)ncnc21
